Legend:
Cytochrome P450 2C9 = Cytochrome P450 2C9 (Homo sapiens, UniProt P11712); experiment: Time-dependent inhibition of CYP2C9 in human liver microsomes; type: ADME
Summary of the method: (§1)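 Time- and concentration-dependent CYP inhibition assessed by an IC₅₀ shift assay in human liver microsomes.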

Cytochrome P450 3A4 = Cytochrome P450 3A4 (Homo sapiens, UniProt P08684); experiment: Time-dependent inhibition of CYP3A4 in human liver microsomes; type: ADME; summary of the method: as §1
[1] = Volume of distribution at steady state in cynomolgus monkey at 1 mg/kg, iv and 3 or 5 mg/kg, po; type: ADME, organism-based, Macaca fascicularis; settings: in vivo, read-out: Vdss
Summary of the method: (§2)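 Male mice, rats, dogs and cynomolgus monkeys, fasted overnight, fed after dosing. Intravenous dose 1 mg/kg in saline or 12% sulfobutyl ether β-cyclodextrin; oral arm 3 or 5 mg/kg in 0.5% methylcellulose. Steady-state volume derived from plasma concentration−time data; mean ± SD for n = 3, individual values for n = 2.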

Liver microsome = experiment: Metabolic stability in NADPH-supplemented human liver microsomes assessed as GSH adduct formation; type: ADME
Summary of the method: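 Incubation in NADPH-supplemented human liver microsomes or cryopreserved human hepatocytes, examined for glutathione adduct formation.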

Cytochrome P450 2C19 = Cytochrome P450 2C19 (Homo sapiens, UniProt P33261); experiment: Time-dependent inhibition of CYP2C19 in human liver microsomes; type: ADME; summary of the method: as §1
Chain of Cytochrome P450 2C19 (P33261 whole entry): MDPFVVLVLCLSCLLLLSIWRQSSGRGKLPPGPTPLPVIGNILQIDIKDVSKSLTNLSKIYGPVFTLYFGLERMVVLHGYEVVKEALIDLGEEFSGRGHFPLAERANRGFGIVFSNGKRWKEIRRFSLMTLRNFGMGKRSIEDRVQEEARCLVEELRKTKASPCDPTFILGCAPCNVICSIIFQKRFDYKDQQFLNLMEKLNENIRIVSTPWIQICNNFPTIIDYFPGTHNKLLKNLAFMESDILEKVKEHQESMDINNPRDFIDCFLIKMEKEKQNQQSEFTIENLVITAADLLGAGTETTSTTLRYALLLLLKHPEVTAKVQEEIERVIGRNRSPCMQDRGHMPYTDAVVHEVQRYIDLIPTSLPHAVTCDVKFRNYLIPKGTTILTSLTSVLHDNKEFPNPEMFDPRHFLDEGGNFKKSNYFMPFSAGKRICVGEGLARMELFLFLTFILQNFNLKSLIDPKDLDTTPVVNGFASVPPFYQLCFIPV

[2] = Volume of distribution at steady state in CD-1 mouse at 1 mg/kg, iv and 3 or 5 mg/kg, po; type: ADME, organism-based; settings: in vivo, read-out: Vdss; summary of the method: as §2
[3] = Tmax in cynomolgus monkey at 3 or 5 mg/kg, po; type: ADME, organism-based, Macaca fascicularis; settings: in vivo
Summary of the method: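 Male animals (CD-1 mice 25−35 g, cannulated Wistar-Han rats 250 g, beagle dogs 12 kg, cynomolgus monkeys 7 kg), fasted overnight and fed 1.0 or 2.0 h after dosing, water ad libitum. Oral dose 3 or 5 mg/kg in 0.5% methylcellulose. Parameters calculated from plasma concentration−time data; mean ± SD for n = 3, individual values for n = 2.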

[4] = Volume of distribution at steady state in Beagle dog at 1 mg/kg, iv and 3 or 5 mg/kg, po; type: ADME, organism-based, Canis lupus familiaris; settings: in vivo, read-out: Vdss; summary of the method: as §2
[5] = biological target: T1, Myeloperoxidase (Homo sapiens) (UniProt P05164); experiment: (§3) Inhibition of peroxidase activity of MPO isolated from human polynuclear leukocytes using Amplex Red as substrate assessed as formation of resorufin measured every 20 secs by spectrophotometric analysis
T1 sequence (whole entry): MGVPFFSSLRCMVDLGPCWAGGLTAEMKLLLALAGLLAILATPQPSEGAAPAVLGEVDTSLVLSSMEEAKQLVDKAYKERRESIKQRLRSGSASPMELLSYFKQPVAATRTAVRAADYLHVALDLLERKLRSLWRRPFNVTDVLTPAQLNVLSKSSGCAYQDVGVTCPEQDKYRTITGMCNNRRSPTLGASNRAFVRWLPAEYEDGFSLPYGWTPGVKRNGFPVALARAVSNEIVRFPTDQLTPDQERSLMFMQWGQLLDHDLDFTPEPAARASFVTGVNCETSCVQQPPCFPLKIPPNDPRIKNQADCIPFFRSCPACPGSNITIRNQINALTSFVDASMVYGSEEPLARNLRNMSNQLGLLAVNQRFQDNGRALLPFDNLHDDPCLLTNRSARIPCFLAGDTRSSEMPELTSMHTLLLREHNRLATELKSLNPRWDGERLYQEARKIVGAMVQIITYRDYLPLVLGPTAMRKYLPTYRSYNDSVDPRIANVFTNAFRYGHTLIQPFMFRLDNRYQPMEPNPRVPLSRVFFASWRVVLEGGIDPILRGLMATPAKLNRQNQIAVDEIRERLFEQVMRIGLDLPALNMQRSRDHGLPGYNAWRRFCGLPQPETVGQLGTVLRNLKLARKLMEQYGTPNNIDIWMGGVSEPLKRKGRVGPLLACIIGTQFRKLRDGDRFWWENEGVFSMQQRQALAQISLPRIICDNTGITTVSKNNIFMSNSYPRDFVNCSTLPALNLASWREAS

[6] = biological target: T2, Thyroid peroxidase (Homo sapiens) (UniProt P07202); experiment: Inhibition of TPO (unknown origin) using Amplex Red as substrate assessed as formation of resorufin by measuring ratio of Kinact to Ki measured every 20 secs by spectrophotometric analysis
T2 sequence (whole entry): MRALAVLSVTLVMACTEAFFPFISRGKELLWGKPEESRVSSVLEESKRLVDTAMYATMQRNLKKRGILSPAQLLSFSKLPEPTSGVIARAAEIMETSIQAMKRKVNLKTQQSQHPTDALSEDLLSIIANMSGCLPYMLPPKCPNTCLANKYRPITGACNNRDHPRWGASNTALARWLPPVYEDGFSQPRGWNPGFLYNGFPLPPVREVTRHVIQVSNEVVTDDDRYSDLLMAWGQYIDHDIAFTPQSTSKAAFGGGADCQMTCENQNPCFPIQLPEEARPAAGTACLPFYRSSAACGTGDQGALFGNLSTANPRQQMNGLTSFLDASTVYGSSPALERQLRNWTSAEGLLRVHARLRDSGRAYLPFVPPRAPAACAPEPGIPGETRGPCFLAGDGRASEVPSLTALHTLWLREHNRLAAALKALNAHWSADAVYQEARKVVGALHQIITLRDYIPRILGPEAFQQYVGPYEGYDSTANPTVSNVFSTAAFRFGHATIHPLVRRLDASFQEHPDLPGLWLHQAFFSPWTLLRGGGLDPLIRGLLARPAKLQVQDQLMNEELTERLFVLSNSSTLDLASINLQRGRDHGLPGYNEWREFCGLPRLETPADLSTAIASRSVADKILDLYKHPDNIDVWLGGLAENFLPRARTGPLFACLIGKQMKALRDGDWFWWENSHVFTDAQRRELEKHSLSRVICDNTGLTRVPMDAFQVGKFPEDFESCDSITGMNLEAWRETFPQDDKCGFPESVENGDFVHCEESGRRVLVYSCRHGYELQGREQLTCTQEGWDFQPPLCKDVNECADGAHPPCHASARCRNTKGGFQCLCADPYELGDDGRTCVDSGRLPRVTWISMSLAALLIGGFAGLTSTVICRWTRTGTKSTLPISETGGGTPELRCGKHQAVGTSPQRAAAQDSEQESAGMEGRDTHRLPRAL
Summary of the method: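 Amplex Red oxidation to resorufin in 50 mM sodium phosphate pH 7.4, 150 mM NaCl, 1 mM DTPA, 2 μM H2O2, 30 μM Amplex Red, 2% DMSO. Reaction started by adding TPO. Background rate measured with bovine catalase added and subtracted. Fluorescence (ex 530/em 580) read every 20 s at room temperature. kinact/KI taken from initial rates over the first 300 s. Geometric mean of at least two experiments.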

Myeloperoxidase = biological target: T3, Myeloperoxidase (Homo sapiens, UniProt P05164); experiment: as §3
T3 sequence (P05164 whole entry): T1 sequence (whole entry)

[7] = Drug metabolism assessed as formation of 5-(2,4-dimethoxyphenyl)-7-oxo-2,3,4,7-tetrahydrooxazolo[3,2-a]pyrimidin-4-ium at 10 uM after 60 mins by LC-MS/MS analysis in presence of human MPO/H2O2/Cl-; type: physicochemical; settings: 1 h
Summary of the method: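 Also incubated at 10 μM in a human MPO/H₂O₂/Cl⁻ system. Parent and cyclic ether product tracked by LC−MS/MS using retention time and MH⁺.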

Chain of Cytochrome P450 3A4 (P08684 whole entry): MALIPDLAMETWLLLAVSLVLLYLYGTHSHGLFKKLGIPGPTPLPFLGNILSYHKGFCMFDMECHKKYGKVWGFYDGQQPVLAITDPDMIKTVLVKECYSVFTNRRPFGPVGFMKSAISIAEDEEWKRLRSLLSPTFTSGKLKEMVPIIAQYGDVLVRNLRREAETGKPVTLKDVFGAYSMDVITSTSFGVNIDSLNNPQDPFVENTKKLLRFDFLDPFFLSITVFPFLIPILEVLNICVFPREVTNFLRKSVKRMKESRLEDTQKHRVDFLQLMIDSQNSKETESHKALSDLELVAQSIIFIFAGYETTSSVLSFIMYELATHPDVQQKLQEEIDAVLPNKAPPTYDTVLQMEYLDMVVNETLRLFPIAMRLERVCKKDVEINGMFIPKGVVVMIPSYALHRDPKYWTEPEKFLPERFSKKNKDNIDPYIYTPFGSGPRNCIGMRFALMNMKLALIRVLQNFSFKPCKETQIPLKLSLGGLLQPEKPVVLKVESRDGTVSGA
Chain of Cytochrome P450 2C9 (P11712 whole entry): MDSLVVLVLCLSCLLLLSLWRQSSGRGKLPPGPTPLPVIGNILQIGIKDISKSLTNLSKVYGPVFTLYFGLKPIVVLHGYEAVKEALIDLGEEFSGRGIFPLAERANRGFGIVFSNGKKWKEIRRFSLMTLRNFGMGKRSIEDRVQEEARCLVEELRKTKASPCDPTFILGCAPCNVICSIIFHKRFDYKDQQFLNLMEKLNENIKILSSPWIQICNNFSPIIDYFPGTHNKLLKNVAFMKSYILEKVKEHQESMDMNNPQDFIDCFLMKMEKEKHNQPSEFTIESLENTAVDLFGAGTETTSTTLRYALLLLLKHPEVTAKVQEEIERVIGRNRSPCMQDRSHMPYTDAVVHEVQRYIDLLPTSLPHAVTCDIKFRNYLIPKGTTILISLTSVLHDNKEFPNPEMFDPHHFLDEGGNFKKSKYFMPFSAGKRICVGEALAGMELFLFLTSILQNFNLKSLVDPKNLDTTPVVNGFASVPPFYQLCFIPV

Row | SMILES | IC50 (Cytochrome P450 2C9) [nM] | IC50 (Cytochrome P450 3A4) [nM] | Vd [1] [L/kg] | Stability (Liver microsome) | IC50 (Cytochrome P450 2C19) [nM] | Vd [2] [L/kg] | Tmax [3] [h] | Vd [4] [L/kg] | pKinact [5] | log(ratio) [6] | Ki (Myeloperoxidase) [nM] | Drug metabolism [7]
1 | COc1ccc(Cl)cc1-c1cc(=O)[nH]c(=S)n1CC(N)=O [PF-06282999] | > 100000 | > 100000 | 1.09 | Stable | > 100000 | 0.9 | 1.5 | 0.54 | 2.43 | – | – | –
2 | COc1ccc(-c2cc(=O)[nH]c(=S)n2CC(N)=O)c(OC)c1 | – | – | – | – | – | – | – | 0.3 | 2.41 | < 0.5 | 372 | –
3 | COc1ccc(OC)c(-c2cc(=O)[nH]c(=S)n2CC(N)=O)c1 | – | – | – | – | – | – | – | 1.03 | 2.38 | < 0.5 | 347 | –
4 | COc1ccc(-c2cc(=O)[nH]c(=S)n2CCN)c(OC)c1 | – | – | – | – | – | – | – | 3.66 | 2.61 | < 0.5 | 174 | –
5 | COc1ccc(-c2cc(=O)[nH]c(=S)n2CCO)c(OC)c1 | – | – | – | – | – | – | – | 1.33 | 2.34 | < 0.5 | 151 | metabolite_detected

From ChEMBL document CHEMBL3632461 (J Med Chem, 2015)
